Assay results published in ChEMBL document CHEMBL1921792, “Synthesis and anticonvulsant activity of trans- and cis-2-(2,6-dimethylphenoxy)-N-(2- or 4-hydroxycyclohexyl)acetamides and their amine analogs” (Bioorg Med Chem, 2011).

Columns and labels:
Rattus norvegicus [1] = test: Neurotoxicity in rat assessed as neurological deficit at 125 mg/kg, po after 2 hrs; assay type: toxicity, organism-based; set-up: dose 125 mg/kg, route oral; settings: in vivo
Outline: (§1)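 Rats given the compound, suspended in 0.5% methylcellulose, by the stated route and dose. Neurological deficit was recorded at the listed times as ataxia and loss of placing response and muscle tone. Reported as number of rats showing toxicity/number tested.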

Rattus norvegicus [2] = test: Neurotoxicity in rat assessed as neurological deficit at 125 mg/kg, po after 4 hrs; assay type: toxicity, organism-based; set-up: dose 125 mg/kg, route oral; settings: in vivo; outline: as §1
Rattus norvegicus [3] = test: Neurotoxicity in rat assessed as neurological deficit at 125 mg/kg, po after 6 hrs; assay type: toxicity, organism-based; set-up: dose 125 mg/kg, route oral; settings: in vivo; outline: as §1
Rattus norvegicus [4] = test: Neurotoxicity in rat assessed as neurological deficit at 125 mg/kg, po after 8 hrs; assay type: toxicity, organism-based; set-up: dose 125 mg/kg, route oral; settings: in vivo; outline: as §1
Rattus norvegicus [5] = test: Neurotoxicity in rat assessed as neurological deficit at 125 mg/kg, po after 24 hrs; assay type: toxicity, organism-based; set-up: dose 125 mg/kg, route oral; settings: in vivo; outline: as §1
Rattus norvegicus [6] = test: Neurotoxicity in rat assessed as neurological deficit at 250 mg/kg, po after 0.25 hrs; assay type: toxicity, organism-based; set-up: dose 250 mg/kg, route oral; settings: in vivo; outline: as §1
Rattus norvegicus [7] = test: Neurotoxicity in rat assessed as neurological deficit at 250 mg/kg, po after 0.5 hrs; assay type: toxicity, organism-based; set-up: dose 250 mg/kg, route oral; settings: in vivo; outline: as §1
Rattus norvegicus [8] = test: Neurotoxicity in rat assessed as neurological deficit at 250 mg/kg, po after 1 hr; assay type: toxicity, organism-based; set-up: dose 250 mg/kg, route oral; settings: in vivo; outline: as §1
Rattus norvegicus [9] = test: Neurotoxicity in rat assessed as neurological deficit at 250 mg/kg, po after 2 hrs; assay type: toxicity, organism-based; set-up: dose 250 mg/kg, route oral; settings: in vivo; outline: as §1
Rattus norvegicus [10] = test: Neurotoxicity in rat assessed as neurological deficit at 250 mg/kg, po after 4 hrs; assay type: toxicity, organism-based; set-up: dose 250 mg/kg, route oral; settings: in vivo; outline: as §1
Rattus norvegicus [11] = test: Neurotoxicity in rat assessed as neurological deficit at 250 mg/kg, po after 6 hrs; assay type: toxicity, organism-based; set-up: dose 250 mg/kg, route oral; settings: in vivo; outline: as §1
Rattus norvegicus [12] = test: Neurotoxicity in rat assessed as neurological deficit at 250 mg/kg, po after 8 hrs; assay type: toxicity, organism-based; set-up: dose 250 mg/kg, route oral; settings: in vivo; outline: as §1
Rattus norvegicus [13] = test: Neurotoxicity in rat assessed as neurological deficit at 250 mg/kg, po after 24 hrs; assay type: toxicity, organism-based; set-up: dose 250 mg/kg, route oral; settings: in vivo; outline: as §1
Rattus norvegicus [14] = test: Neurotoxicity in rat assessed as neurological deficit at 500 mg/kg, po after 0.25 hrs; assay type: toxicity, organism-based; set-up: dose 500 mg/kg, route oral; settings: in vivo; outline: as §1
Rattus norvegicus [15] = test: Neurotoxicity in rat assessed as neurological deficit at 500 mg/kg, po after 0.5 hrs; assay type: toxicity, organism-based; set-up: dose 500 mg/kg, route oral; settings: in vivo; outline: as §1
Rattus norvegicus [16] = test: Neurotoxicity in rat assessed as neurological deficit at 500 mg/kg, po after 1 hr; assay type: toxicity, organism-based; set-up: dose 500 mg/kg, route oral; settings: in vivo; outline: as §1
Rattus norvegicus [17] = test: Neurotoxicity in rat assessed as neurological deficit at 500 mg/kg, po after 2 hrs; assay type: toxicity, organism-based; set-up: dose 500 mg/kg, route oral; settings: in vivo; outline: as §1
Rattus norvegicus [18] = test: Neurotoxicity in rat assessed as neurological deficit at 500 mg/kg, po after 4 hrs; assay type: toxicity, organism-based; set-up: dose 500 mg/kg, route oral; settings: in vivo
Outline: (§2)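 Rats dosed orally with test agent suspended in 0.5% methylcellulose and observed for up to 24 h (time-to-peak-effect design). Neurological deficit was scored as ataxia with loss of placing response and muscle tone. Two rats per dose per time point; results given as number toxic/number tested.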

Rattus norvegicus [19] = test: Neurotoxicity in rat assessed as neurological deficit at 500 mg/kg, po after 6 hrs; assay type: toxicity, organism-based; set-up: dose 500 mg/kg, route oral; settings: in vivo; outline: as §2
Rattus norvegicus [20] = test: Neurotoxicity in rat assessed as neurological deficit at 500 mg/kg, po after 8 hrs; assay type: toxicity, organism-based; set-up: dose 500 mg/kg, route oral; settings: in vivo; outline: as §2
Rattus norvegicus [21] = test: Neurotoxicity in rat assessed as neurological deficit at 500 mg/kg, po after 24 hrs; assay type: toxicity, organism-based; set-up: dose 500 mg/kg, route oral; settings: in vivo; outline: as §1
Mus musculus [22] = test: Neurotoxicity in mouse assessed as inability to maintain equilibrium on rotarod at 130 mg/kg, ip after 0.25 hrs using rotarod test; assay type: toxicity, organism-based; set-up: dose 130 mg/kg, route intraperitoneal; settings: in vivo
Outline: (§3)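 Drug given ip to mice as a suspension in 0.5% methylcellulose. At the stated time after dosing, each mouse was placed on a 1 inch knurled rod turning at 6 rpm. Neurotoxicity = inability to stay balanced at least 1 min in each of three trials. Scored as animals toxic/animals tested in small groups.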

Mus musculus [23] = test: Neurotoxicity in mouse assessed as inability to maintain equilibrium on rotarod at 130 mg/kg, ip after 0.5 hrs using rotarod test; assay type: toxicity, organism-based; set-up: dose 130 mg/kg, route intraperitoneal; settings: in vivo; outline: as §3
Mus musculus [24] = test: Neurotoxicity in mouse assessed as inability to maintain equilibrium on rotarod at 130 mg/kg, ip after 1 hr by rotarod test; assay type: toxicity, organism-based; set-up: dose 130 mg/kg, route intraperitoneal; settings: in vivo; outline: as §3
Mus musculus [25] = test: Neurotoxicity in mouse assessed as inability to maintain equilibrium on rotarod at 130 mg/kg, ip after 2 hrs using rotarod test; assay type: toxicity, organism-based; set-up: dose 130 mg/kg, route intraperitoneal; settings: in vivo; outline: as §3
Mus musculus [26] = test: Anticonvulsant activity in ip dosed mouse assessed as time to show peak effect of protection against maximal electric shock-induced seizures; assay type: functional
Outline: (§4)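 Time-to-peak-effect assay: MES protection read at 0.25–4 h after dosing. Mice ip (60–130 mg/kg), rats po (15 or 30 mg/kg) or ip (30 mg/kg). Groups of 4–8; result is protected/tested.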

Rattus norvegicus [27] = test: Anticonvulsant activity in po dosed rat assessed as time to show peak effect of protection against maximal electric shock-induced seizures; assay type: functional; outline: as §4

In the case of `Cc1cccc(C)c1OCC(=O)NC1CCCCC1O.Cl` (racemic; 1), the Activity (Rattus norvegicus [1]) is reported as “Non-toxic”, the Activity (Rattus norvegicus [2]) is reported as “Non-toxic” and the Activity (Rattus norvegicus [3]) is reported as “Non-toxic”. The Activity (Rattus norvegicus [4]) was “Non-toxic”, the Activity (Rattus norvegicus [5]) was “Non-toxic” and the Activity (Rattus norvegicus [6]) was “Non-toxic”. For the same compound, the Activity (Rattus norvegicus [7]) was “Non-toxic”, the Activity (Rattus norvegicus [8]) was “Non-toxic” and the Activity (Rattus norvegicus [9]) was “Non-toxic”. For the same compound, the Activity (Rattus norvegicus [10]) was “Non-toxic”, the Activity (Rattus norvegicus [11]) was “Non-toxic” and the Activity (Rattus norvegicus [12]) was “Non-toxic”. The Activity (Rattus norvegicus [13]) was “Non-toxic”, the Activity (Rattus norvegicus [14]) was “Non-toxic” and the Activity (Rattus norvegicus [15]) was “Non-toxic”. The Activity (Rattus norvegicus [16]) was “Non-toxic”, the Activity (Rattus norvegicus [17]) was “Non-toxic” and the Activity (Rattus norvegicus [18]) was “Non-toxic”. For the same compound, the Activity (Rattus norvegicus [19]) was “Non-toxic”, the Activity (Rattus norvegicus [20]) was “Non-toxic” and the Activity (Rattus norvegicus [21]) was “Non-toxic”. For the same compound, the Activity (Mus musculus [22]) was “Toxic”, the Activity (Mus musculus [23]) was “Non-toxic” and the Activity (Mus musculus [24]) was “Non-toxic”. For the same compound, the Activity (Mus musculus [25]) was “Non-toxic”, the Time (Mus musculus [26]) was 0.25 h and the Time (Rattus norvegicus [27]) was 0.25 h.
